This is an account of results in publication PMC8640676 (Journal of Pesticide Science, 2021).

This experiment addresses T1, protoporphyrinogen oxidase (PPO) (Canis lupus familiaris, UniProt A0A8I3Q7Z3).
T1 sequence (A0A8I3Q7Z3 1-480): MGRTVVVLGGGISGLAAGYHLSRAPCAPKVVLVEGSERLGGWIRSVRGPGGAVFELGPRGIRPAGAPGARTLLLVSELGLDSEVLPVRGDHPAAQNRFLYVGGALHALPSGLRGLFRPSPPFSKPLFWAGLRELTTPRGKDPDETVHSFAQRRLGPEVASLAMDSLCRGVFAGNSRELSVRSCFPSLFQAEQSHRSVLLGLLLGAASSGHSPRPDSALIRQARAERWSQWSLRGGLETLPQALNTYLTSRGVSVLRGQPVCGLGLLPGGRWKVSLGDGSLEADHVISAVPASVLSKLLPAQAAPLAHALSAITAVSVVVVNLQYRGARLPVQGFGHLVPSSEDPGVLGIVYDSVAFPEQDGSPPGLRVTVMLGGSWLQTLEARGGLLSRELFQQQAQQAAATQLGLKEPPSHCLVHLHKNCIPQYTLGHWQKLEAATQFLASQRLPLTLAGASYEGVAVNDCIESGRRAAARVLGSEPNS
Nature of the experiment: PPO-inhibition assay, dog liver mitochondrial fraction. The experiment is classed as biochemical. In a few lines: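 Liver mitochondria came from pooled SD rats and humans, or were freshly kit-isolated from Crl:CD1 mice and TOYO beagles. They were used at 0.2 mg protein/mL in 100 mM Tris-HCl pH 7.5 with 0.1% Triton-X, 1 mM EDTA and 40 mM ascorbate, preincubated 10 min at 37°C, then given 0.5 µM protoporphyrinogen IX. PPIX fluorescence (ex 410/em 630 nm) was read for 60 min at 37°C. Heat-killed mitochondria gave the background, and IC50 came from 4-parameter fits over 3 runs.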

Each structure is given as a SMILES string.

On to `Cn1c(C(F)(F)F)cc(=O)n(-c2cc(Oc3cccnc3OCC(=O)O)c(Cl)cc2F)c1=O` [S-3100-CA, (3-{2-chloro-4-fluoro-5-[1,2,3,6-tetrahydro-3-methyl-2,6-dioxo-4-(trifluoromethyl)pyrimidin-1-yl]phenoxy}pyridin-2-yloxy)acetic acid], for which half-maximal inhibition (IC50) was put at 11.1 ± 3.12 nM.
